Data: ChEMBL document CHEMBL4406830, “Galloyl esters of trans-stilbenes are inhibitors of FASN with anticancer activity on non-small cell lung cancer cells” (Eur J Med Chem, 2019)
One block for each compound: values may come before it. Calls of active or inactive are those of the source. No cut-off for these calls is given here.

Columns and labels:
NCI-H1703 [1] = experiment: Antiproliferative activity against human NCI-H1703 cells expressing FASN assessed as growth inhibition at 25 uM after 72 hrs by MTS assay relative to control; type: functional; details: NCI-H1703, 72 h
Summary of the method: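 H1703 cells were treated with a single 25 µM concentration for 72 h. Viability was measured by MTS at 490 nm, with 0.1% DMSO and media-only correction, relative to untreated control. Mean ± SD of n = 3 independent determinations, unpaired t test against control.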

NCI-H1703 [2] = experiment: Induction of apoptosis in human NCI-H1703 cells expressing FASN assessed as cell death at 5 to 100 uM after 72 hrs by Annexin-V FITC staining/PI-based flow cytometry; type: functional
PC-9 = experiment: Induction of apoptosis in human PC9 cells harboring FASN expression and EGFR delE746-A750 mutant assessed as cell death at 5 to 100 uM after 72 hrs by Annexin-V FITC/PI staining-based flow cytometry; type: functional
[3] = biological target: Fatty acid synthase (Homo sapiens) (UniProt P49327); experiment: Inhibition of full length human FASN transfected in HeLa cell lysates at 10 uM using acetyl Co-A/malonyl Co-A as substrate preincubated with enzyme for 2 hrs followed by substrate addition measured after 10 mins in presence of NADPH by microplate reader analysis; type: subcellular; details: Lysate
Fatty acid synthase (Homo sapiens), sequence (P49327 whole entry, looked up): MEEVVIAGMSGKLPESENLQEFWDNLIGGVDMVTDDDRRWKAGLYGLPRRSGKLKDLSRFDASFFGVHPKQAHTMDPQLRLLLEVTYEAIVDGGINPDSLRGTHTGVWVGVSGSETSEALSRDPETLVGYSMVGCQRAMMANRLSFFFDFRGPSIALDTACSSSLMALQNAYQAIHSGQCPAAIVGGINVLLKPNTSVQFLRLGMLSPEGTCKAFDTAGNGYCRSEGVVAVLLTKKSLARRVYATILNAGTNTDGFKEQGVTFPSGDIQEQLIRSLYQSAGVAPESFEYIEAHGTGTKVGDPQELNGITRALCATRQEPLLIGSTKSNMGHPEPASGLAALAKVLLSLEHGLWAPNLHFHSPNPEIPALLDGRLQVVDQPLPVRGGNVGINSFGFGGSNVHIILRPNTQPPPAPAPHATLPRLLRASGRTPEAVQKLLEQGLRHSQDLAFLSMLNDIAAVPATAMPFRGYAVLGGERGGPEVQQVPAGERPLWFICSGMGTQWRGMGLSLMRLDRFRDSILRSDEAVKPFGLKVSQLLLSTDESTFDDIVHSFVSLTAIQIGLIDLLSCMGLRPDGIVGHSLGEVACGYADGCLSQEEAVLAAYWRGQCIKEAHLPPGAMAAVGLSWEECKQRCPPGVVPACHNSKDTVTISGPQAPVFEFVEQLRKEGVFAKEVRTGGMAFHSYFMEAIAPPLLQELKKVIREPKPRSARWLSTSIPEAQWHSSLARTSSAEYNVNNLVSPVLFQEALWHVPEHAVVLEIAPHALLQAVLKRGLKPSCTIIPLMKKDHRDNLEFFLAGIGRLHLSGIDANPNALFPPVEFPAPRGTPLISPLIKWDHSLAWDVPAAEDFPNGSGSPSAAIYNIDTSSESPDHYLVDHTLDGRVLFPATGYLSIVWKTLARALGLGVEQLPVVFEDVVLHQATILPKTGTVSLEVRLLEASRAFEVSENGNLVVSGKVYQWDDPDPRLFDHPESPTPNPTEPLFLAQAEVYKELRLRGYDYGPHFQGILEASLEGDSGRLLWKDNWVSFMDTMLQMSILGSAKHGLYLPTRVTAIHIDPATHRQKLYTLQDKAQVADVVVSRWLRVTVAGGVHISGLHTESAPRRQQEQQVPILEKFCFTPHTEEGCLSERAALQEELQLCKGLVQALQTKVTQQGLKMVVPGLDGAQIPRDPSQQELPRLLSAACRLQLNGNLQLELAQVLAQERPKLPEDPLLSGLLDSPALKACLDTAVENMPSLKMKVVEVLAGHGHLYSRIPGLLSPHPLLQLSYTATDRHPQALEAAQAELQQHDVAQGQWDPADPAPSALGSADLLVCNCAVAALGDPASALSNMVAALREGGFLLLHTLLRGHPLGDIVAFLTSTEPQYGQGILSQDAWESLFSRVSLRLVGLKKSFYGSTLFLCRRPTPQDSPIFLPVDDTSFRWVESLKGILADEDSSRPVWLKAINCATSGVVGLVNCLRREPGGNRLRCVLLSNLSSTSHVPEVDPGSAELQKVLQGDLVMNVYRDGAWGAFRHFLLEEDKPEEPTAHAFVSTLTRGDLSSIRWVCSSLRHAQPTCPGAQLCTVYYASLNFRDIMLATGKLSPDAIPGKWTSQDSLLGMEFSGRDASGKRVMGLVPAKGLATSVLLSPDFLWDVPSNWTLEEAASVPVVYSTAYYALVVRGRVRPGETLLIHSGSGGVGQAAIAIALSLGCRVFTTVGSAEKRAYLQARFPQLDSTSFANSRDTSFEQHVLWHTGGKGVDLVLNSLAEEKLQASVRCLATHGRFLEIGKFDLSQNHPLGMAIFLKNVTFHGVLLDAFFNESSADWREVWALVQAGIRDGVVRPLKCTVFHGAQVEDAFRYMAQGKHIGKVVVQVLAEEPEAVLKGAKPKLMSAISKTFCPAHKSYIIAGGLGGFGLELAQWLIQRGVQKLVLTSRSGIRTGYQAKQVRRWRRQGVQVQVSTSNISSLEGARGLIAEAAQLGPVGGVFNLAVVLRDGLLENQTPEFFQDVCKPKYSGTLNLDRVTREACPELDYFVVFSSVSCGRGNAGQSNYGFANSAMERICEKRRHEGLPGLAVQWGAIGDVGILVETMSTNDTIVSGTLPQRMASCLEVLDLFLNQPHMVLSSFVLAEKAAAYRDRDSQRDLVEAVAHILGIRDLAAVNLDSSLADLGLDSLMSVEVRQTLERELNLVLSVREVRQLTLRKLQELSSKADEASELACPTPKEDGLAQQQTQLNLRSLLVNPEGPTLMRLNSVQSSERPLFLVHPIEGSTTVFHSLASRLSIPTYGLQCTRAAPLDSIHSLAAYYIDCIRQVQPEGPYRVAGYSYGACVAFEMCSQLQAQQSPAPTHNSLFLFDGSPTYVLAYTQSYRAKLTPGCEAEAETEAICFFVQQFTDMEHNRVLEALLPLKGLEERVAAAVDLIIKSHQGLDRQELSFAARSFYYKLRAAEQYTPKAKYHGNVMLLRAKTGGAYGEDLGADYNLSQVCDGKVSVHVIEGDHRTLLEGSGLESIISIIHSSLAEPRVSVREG
Summary of the method: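 Human FASN was made by in vitro translation from a FASN plasmid. Lysate was diluted 3:7 in 100 mM potassium phosphate, pH 6.5, 1 mM EDTA. It was preincubated with compound (10 µM final) for 2 h at 37 °C. Buffer containing acetyl-CoA (55 µM) and NADPH (330 µM) was added, then the reaction was started with malonyl-CoA (500 µM stock). A340 was read at 0 and 10 min; triplicates.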

[4] = biological target: Fatty acid synthase (Homo sapiens) (UniProt P49327); experiment: Inhibition of FASN in human PC9 cells harboring FASN expression and EGFR delE746-A750 mutant assessed as disruption of AKT/FASN positive feedback loop by measuring decrease in FASN expression at 5 uM after 48 hrs by Western immunoblot based densitometric assay relative to control; type: cell-based
Summary of the method: (§1)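 PC-9 or H1703 cells were seeded at 8 × 10^5 per 100 mm dish and treated for 48 h at 1 or 5 µM (or 5, 50 and 100 µM). RIPA lysates were BCA-quantified and run on 8% SDS-PAGE, then transferred to PVDF. Blots were probed for FASN, AKT, phospho-AKT S473 and GAPDH and detected by ECL. Bands were quantified by densitometry and normalised to vehicle control.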

[5] = biological target: Fatty acid synthase (Homo sapiens) (UniProt P49327); experiment: Inhibition of FASN in human PC9 cells harboring FASN expression and EGFR delE746-A750 mutant assessed as disruption of AKT/FASN positive feedback loop by measuring decrease in FASN expression at 50 uM after 48 hrs by Western immunoblot based densitometric assay relative to control; type: cell-based; summary of the method: as §1
[6] = biological target: Fatty acid synthase (Homo sapiens) (UniProt P49327); experiment: Inhibition of FASN in human PC9 cells harboring FASN expression and EGFR delE746-A750 mutant assessed as disruption of AKT/FASN positive feedback loop by measuring decrease in FASN expression at 100 uM after 48 hrs by Western immunoblot based densitometric assay relative to control; type: cell-based; summary of the method: as §1
[7] = biological target: Fatty acid synthase (Homo sapiens) (UniProt P49327); experiment: Inhibition of FASN in human NCI-H1703 cells expressing FASN assessed as disruption of AKT/FASN positive feedback loop by measuring decrease in FASN expression at 5 uM after 48 hrs by Western immunoblot based densitometric assay relative to control; type: cell-based; summary of the method: as §1
[8] = biological target: Fatty acid synthase (Homo sapiens) (UniProt P49327); experiment: Inhibition of FASN in human NCI-H1703 cells expressing FASN assessed as disruption of AKT/FASN positive feedback loop by measuring decrease in FASN expression at 50 uM after 48 hrs by Western immunoblot based densitometric assay relative to control; type: cell-based; summary of the method: as §1
[9] = biological target: Fatty acid synthase (Homo sapiens) (UniProt P49327); experiment: Inhibition of FASN in human NCI-H1703 cells expressing FASN assessed as disruption of AKT/FASN positive feedback loop by measuring decrease in FASN expression at 100 uM after 48 hrs by Western immunoblot based densitometric assay relative to control; type: cell-based; summary of the method: as §1
[10] = biological target: Fatty acid synthase (Homo sapiens) (UniProt P49327); experiment: Inhibition of FASN in human PC9 cells harboring FASN expression and EGFR delE746-A750 mutant assessed as disruption of AKT/FASN positive feedback loop by measuring reduction in AKT expression at 5 uM after 48 hrs by Western immunoblot based densitometric assay relative to control; type: cell-based; summary of the method: as §1
[11] = biological target: Fatty acid synthase (Homo sapiens) (UniProt P49327); experiment: Inhibition of FASN in human PC9 cells harboring FASN expression and EGFR delE746-A750 mutant assessed as disruption of AKT/FASN positive feedback loop by measuring reduction in AKT expression at 50 uM after 48 hrs by Western immunoblot based densitometric assay relative to control; type: cell-based; summary of the method: as §1
[12] = biological target: Fatty acid synthase (Homo sapiens) (UniProt P49327); experiment: Inhibition of FASN in human PC9 cells harboring FASN expression and EGFR delE746-A750 mutant assessed as disruption of AKT/FASN positive feedback loop by measuring reduction in AKT expression at 100 uM after 48 hrs by Western immunoblot based densitometric assay relative to control; type: cell-based; summary of the method: as §1
[13] = biological target: Fatty acid synthase (Homo sapiens) (UniProt P49327); experiment: Inhibition of FASN in human NCI-H1703 cells expressing FASN assessed as disruption of AKT/FASN positive feedback loop by measuring decrease in AKT expression at 5 uM after 48 hrs by Western immunoblot based densitometric assay relative to control; type: cell-based; summary of the method: as §1
[14] = biological target: Fatty acid synthase (Homo sapiens) (UniProt P49327); experiment: Inhibition of FASN in human NCI-H1703 cells expressing FASN assessed as disruption of AKT/FASN positive feedback loop by measuring decrease in AKT expression at 50 uM after 48 hrs by Western immunoblot based densitometric assay relative to control; type: cell-based; summary of the method: as §1
[15] = biological target: Fatty acid synthase (Homo sapiens) (UniProt P49327); experiment: Inhibition of FASN in human NCI-H1703 cells expressing FASN assessed as disruption of AKT/FASN positive feedback loop by measuring decrease in AKT expression at 100 uM after 48 hrs by Western immunoblot based densitometric assay relative to control; type: cell-based; summary of the method: as §1
[16] = biological target: Fatty acid synthase (Homo sapiens) (UniProt P49327); experiment: Inhibition of FASN in human PC9 cells harboring FASN expression and EGFR delE746-A750 mutant assessed as disruption of AKT/FASN positive feedback loop by measuring reduction in phosphorylated AKT expression at 5 uM after 48 hrs by Western immunoblot based densitometric assay relative to control; type: cell-based; summary of the method: as §1
[17] = biological target: Fatty acid synthase (Homo sapiens) (UniProt P49327); experiment: Inhibition of FASN in human PC9 cells harboring FASN expression and EGFR delE746-A750 mutant assessed as disruption of AKT/FASN positive feedback loop by measuring reduction in phosphorylated AKT expression at 50 uM after 48 hrs by Western immunoblot based densitometric assay relative to control; type: cell-based; summary of the method: as §1
[18] = biological target: Fatty acid synthase (Homo sapiens) (UniProt P49327); experiment: Inhibition of FASN in human PC9 cells harboring FASN expression and EGFR delE746-A750 mutant assessed as disruption of AKT/FASN positive feedback loop by measuring reduction in phosphorylated AKT expression at 100 uM after 48 hrs by Western immunoblot based densitometric assay relative to control; type: cell-based; summary of the method: as §1
[19] = biological target: Fatty acid synthase (Homo sapiens) (UniProt P49327); experiment: Inhibition of FASN in human NCI-H1703 cells expressing FASN assessed as disruption of AKT/FASN positive feedback loop by measuring decrease in phosphorylated AKT expression at 5 uM after 48 hrs by Western immunoblot based densitometric assay relative to control; type: cell-based; summary of the method: as §1
[20] = biological target: Fatty acid synthase (Homo sapiens) (UniProt P49327); experiment: Inhibition of FASN in human NCI-H1703 cells expressing FASN assessed as disruption of AKT/FASN positive feedback loop by measuring decrease in phosphorylated AKT expression at 50 uM after 48 hrs by Western immunoblot based densitometric assay relative to control; type: cell-based; summary of the method: as §1
[21] = biological target: Fatty acid synthase (Homo sapiens) (UniProt P49327); experiment: Inhibition of FASN in human NCI-H1703 cells expressing FASN assessed as disruption of AKT/FASN positive feedback loop by measuring decrease in phosphorylated AKT expression at 100 uM after 48 hrs by Western immunoblot based densitometric assay relative to control; type: cell-based; summary of the method: as §1
NCI-H1703 [22] = experiment: Antiproliferative activity against human NCI-H1703 cells expressing FASN assessed as reduction in cell viability after 72 hrs by MTS assay; type: functional, cell-based; details: NCI-H1703, 72 h
Summary of the method: (§2)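 ATCC-sourced cells. H1299, H1650, H1703 and PC-9 were grown in RPMI 1640 with 10% FBS. A549 was grown in high-glucose DMEM with 10% FBS and 1 mM pyruvate. SAEC was grown in BEGM. Cells were seeded at 3 × 10^3 per well (H1650 3.5 × 10^3) and left to attach overnight. Serial dilutions from DMSO stocks were added, 0.1% DMSO final, for 72 h at 37 °C, 5% CO2. Medium was replaced, MTS added, and A490 read after 2 h. IC50 was taken from % viability versus log concentration, 3 experiments.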

NCI-H1299 = experiment: Antiproliferative activity against human NCI-H1299 cells expressing FASN assessed as reduction in cell viability after 72 hrs by MTS assay; type: functional, cell-based; details: NCI-H1299, 72 h; summary of the method: as §2
NCI-H1650 = experiment: Antiproliferative activity against human NCI-H1650 cells expressing FASN assessed as reduction in cell viability after 72 hrs by MTS assay; type: functional, cell-based; details: NCI-H1650, 72 h; summary of the method: as §2

- inhibition [3]: inactive
- Ratio [4]: 0.99
- Ratio [5]: 1.01
- Ratio [6]: 1.04
- Ratio [7]: 1.05
- Ratio [8]: 1.12
- Ratio [9]: 1.05
- Ratio [10]: 0.99
- Ratio [11]: 1.01
- Ratio [12]: 0.98
- Ratio [13]: 1.09
- Ratio [14]: 0.99
- Ratio [15]: 1
- Ratio [16]: 1.02
- Ratio [17]: 0.95
- Ratio [18]: 0.88
- Ratio [19]: 0.97
- Ratio [20]: 0.82
- Ratio [21]: 0.73
Structure (SMILES): COc1cc(C(=O)Oc2ccc(/C=C/c3cccc(OC(=O)c4cc(OC)c(OC)c(OC)c4)c3)cc2)cc(OC)c1OC
- inhibition at 25 µM (NCI-H1703 [1]): < 50%
- Activity (NCI-H1703 [2]): inactive
- Activity (PC-9): inactive

Structure (SMILES): COc1cc(C(=O)Oc2ccc(/C=C/c3ccccc3)cc2)cc(OC)c1OC
- inhibition at 25 µM (NCI-H1703 [1]): < 50%

- IC50 (NCI-H1703 [22]): 6.2 µM
- IC50 (NCI-H1299): 8.6 µM
- IC50 (NCI-H1650): 49.7 µM
Structure (SMILES): O=C(Oc1ccc(Cc2ccc(OC(=O)c3cc(O)c(O)c(O)c3)cc2)cc1)c1cc(O)c(O)c(O)c1
- inhibition at 25 µM (NCI-H1703 [1]): > 50%

- IC50 (NCI-H1703 [22]): 8.9 µM
- IC50 (NCI-H1299): 11 µM
- IC50 (NCI-H1650): 14.1 µM
Structure (SMILES): O=C(Oc1ccc(/C=C/c2cccc(OC(=O)c3ccc(O)c(O)c3)c2)cc1)c1ccc(O)c(O)c1
- inhibition at 25 µM (NCI-H1703 [1]): > 50%

- IC50 (NCI-H1703 [22]): 6.5 µM
- IC50 (NCI-H1299): 10.2 µM
- IC50 (NCI-H1650): 36 µM
Structure (SMILES): O=C(Oc1cccc2c1CCCC2OC(=O)c1cc(O)c(O)c(O)c1)c1cc(O)c(O)c(O)c1 (stereo unspecified)
- inhibition at 25 µM (NCI-H1703 [1]): > 50%

Structure (SMILES): O=C(Oc1ccc(-c2cccc3ccccc23)cc1)c1cc(O)c(O)c(O)c1
- inhibition at 25 µM (NCI-H1703 [1]): < 50%
